In brackets after ≈: the same amount, converted by molar mass.
test system: Mycobacterium tuberculosis variant bovis; experiment: Antimicrobial activity against Mycobacterium bovis by two-fold serial dilution method; type: functional
Method in brief: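 Classical test-tube successive two-fold dilution in Youmans' modification of Proskauer and Beck liquid medium with 10% bovine serum. Inocula from 14-day-old cultures. Compounds dissolved in ethylene glycol (stock 10 mg/mL), diluted in medium to 0.75–100 µg/mL. Incubated at 37 °C. MIC is the lowest concentration inhibiting growth relative to a compound-free control.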

Point of comparison: `O=[N+]([O-])c1ccc2[nH]c(CCC3CCCCC3)nc2c1`, MIC 3.1 µg/mL (≈ 11.3 µM). Against it:
- Clc1ccc2[nH]c(CCC3CCCCC3)nc2c1 — 4.1-fold lower, 0.75 µg/mL (≈ 2.85 µM)
- Fc1ccc2[nH]c(CCC3CCCCC3)nc2c1 — the same, 3.1 µg/mL (≈ 12.6 µM)
- Cc1ccc2[nH]c(CCCc3ccccc3)nc2c1 — 8.1-fold higher, 25 µg/mL (≈ 99.9 µM)
- Brc1ccc2[nH]c(CCC3CCCCC3)nc2c1 — 4.1-fold lower, 0.75 µg/mL (≈ 2.44 µM)
- Clc1cc2nc(CCCC3CCCCC3)[nH]c2cc1Cl — 8.1-fold higher, 25 µg/mL (≈ 80.3 µM)
- Cc1ccc2[nH]c(-c3cc(-c4ccccc4)ccn3)nc2c1 — 8.1-fold higher, 25 µg/mL (≈ 87.6 µM)
- Cc1ccc2[nH]c(CCC3CCCCC3)nc2c1 — 4-fold higher, 12.5 µg/mL (≈ 51.6 µM)
- Clc1cc2nc(CCCc3ccccc3)[nH]c2cc1Cl — the same, 3.1 µg/mL (≈ 10.2 µM)
- Clc1cc2nc(CCC3CCCCC3)[nH]c2cc1Cl — 2.1-fold lower, 1.5 µg/mL (≈ 5.05 µM)
- Fc1ccc2[nH]c(CCCC3CCCCC3)nc2c1 — 2-fold higher, 6.2 µg/mL (≈ 23.8 µM)
- Cc1cc2nc(CCC3CCCCC3)[nH]c2cc1C — 4.1-fold lower, 0.75 µg/mL (≈ 2.93 µM)
- Cc1cc2nc(CCCc3ccccc3)[nH]c2cc1C — 2-fold higher, 6.2 µg/mL (≈ 23.5 µM)

Source: ChEMBL document CHEMBL3352568, “Synthesis and evaluation of in vitro antimycobacterial activity of novel 1H-benzo[d]imidazole derivatives and analogues” (Eur J Med Chem, 2015)
